# Assay results from different studies.
SMILES,assay,test system,conditions,measurement,value
Fc1ccc(Nc2c(Cn3cccn3)nc3ccccn23)cc1,metabolic stability,"rat, hepatocytes",,hepatocyte CLint,51 µL/min/10⁶ cells
CCNCCCNC/C=C\CNCCCNCC,,"human, plasma","intravenous, 200 mg, patients, infusion",clearance,3140 mL/min
c1cnc2ccc(Nc3nc(NC4CC4)c4nc[nH]c4n3)cc2c1,,"human, plasma","oral, 200 mg/m², patients",CL/F,80.9 L/h
NC(=O)C1CCN(c2nc(-c3ccccn3)nc3ccccc23)C1 (stereo not shown),metabolic stability,"human, liver microsomes",,microsomal CLint,37 µL/min/mg
CCOC(=O)C1=C(C)N/C(=C/c2cc(C)n(Cc3ccc(C(F)(F)F)cc3)c2C)C1=O,HPLC,,pH 7.4,chromatographic logD,3.5
COc1ccc(Nc2nc(-c3ccccn3)nc3ccccc23)cc1,metabolic stability,"human, liver microsomes",,microsomal CLint,73 µL/min/mg
O=C1C2N=CN3C(NCc4c(F)ccc5c4CCO5)=NC=C(c4cnc(C(F)(F)F)cc4CN1CC(F)F)C23 (stereo not shown),metabolic stability,"rat, liver microsomes","100 µM, 30 min",scaled CLint,20 mL/min/kg
c1ccc(-c2nc(NCCn3cnc4ccccc43)c3ccccc3n2)nc1,metabolic stability,"human, liver microsomes",,microsomal CLint,150 µL/min/mg
Cn1cnc(-c2nc3ccccn3c2Nc2ccc(F)cc2)c1,metabolic stability,"rat, hepatocytes",,hepatocyte CLint,14 µL/min/10⁶ cells
Oc1ccc(-c2nc(N3CCC(c4ccccn4)C3)c3ccccc3n2)cc1 (stereo not shown),metabolic stability,"human, liver microsomes",,microsomal CLint,99 µL/min/mg
C[C@H](C(=O)N[C@@H]1COc2ccccc2[C@H]1S(C)(=O)=O)c1ccc(F)cc1,metabolic stability,"rat, liver microsomes",1 µM,microsomal CLint,55 µL/min/mg
CCCN(c1ccc(F)cc1)c1c(-c2ccccn2)nc2ccccn12,metabolic stability,"rat, hepatocytes",,hepatocyte CLint,110 µL/min/10⁶ cells
Cc1ccc(C(=O)N(CCCN)[C@@H](c2oc3cc(Cl)ccc3c(=O)c2Cc2ccccc2)C(C)C)cc1,,"human, plasma","intravenous, 8 mg/m², single dose, patients, infusion",clearance,23.1 mL/min
c1ccc(-c2nc(NCc3nc4ccccc4o3)c3ccccc3n2)nc1,metabolic stability,"human, liver microsomes",,microsomal CLint,47 µL/min/mg
Fc1ccc(Nc2c(-c3ncccc3F)nc3ccccn23)cc1,metabolic stability,"rat, hepatocytes",,hepatocyte CLint,100 µL/min/10⁶ cells
N#CC1CCCN(c2nc(-c3ccccn3)nc3ccccc23)C1 (stereo not shown),metabolic stability,"human, liver microsomes",,microsomal CLint,48 µL/min/mg
Clc1cccc(-c2c(-c3ccccn3)nc3n2CCC3)c1,metabolic stability,"rat, hepatocytes",,hepatocyte CLint,51 µL/min/10⁶ cells
COc1cc(C(=O)NC2CCN(C)CC2)c(F)cc1Nc1ncc(C(F)(F)F)c(Oc2cccc3c2C(=O)N(C)C3)n1,,"human, plasma","oral, 300 mg, multiple doses, once daily, patients",CL/F,6.42 L/h
COc1cc(OC)cc(-c2c(-c3ccccn3)nc3n2CCC3)c1,metabolic stability,"rat, hepatocytes",,hepatocyte CLint,> 300 µL/min/10⁶ cells
CS(=O)(=O)CCC#N,,"human, plasma","oral, 300 mg, single dose, fasted",CL/F,0.217 mL/min/kg
COc1ccnc(-c2nc3ccccn3c2Nc2ccc(F)cc2)c1,metabolic stability,"rat, hepatocytes",,hepatocyte CLint,190 µL/min/10⁶ cells
OC[C@H]1O[C@@H](c2ccc(Cl)c(Cc3ccc(O[C@H]4CCOC4)cc3)c2)[C@H](O)[C@@H](O)[C@@H]1O,,"human, urine","oral, 2.5 mg, single dose",renal clearance,29.1 mL/min
